Laboratory results published in ChEMBL document CHEMBL1153109, “New potent 5-nitroindazole derivatives as inhibitors of Trypanosoma cruzi growth: synthesis, biological evaluation, and mechanism of action studies” (Bioorg Med Chem, 2009).

Key:
[1] = tested on: Trypanosoma cruzi; assay: Inhibition of parasitic respiration in Trypanosoma cruzi tulahuen epimastigotes assessed as oxygen uptake at 0.208 mM relative to control; type: functional
[2] = tested on: Trypanosoma cruzi; assay: Inhibition of parasitic respiration in Trypanosoma cruzi tulahuen epimastigotes assessed as oxygen uptake at 0.104 mM relative to control; type: functional
[3] = tested on: Radical scavenging activity; assay: Antioxidant activity assessed as DPPH radical scavenging activity; type: functional; set-up: concentration or dose not given beside the values
Procedure, shortened: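 Scavenging of DPPH radical measured by ESR. Reaction mixtures contain 1.0 mM dpph and 1.0 mM 5-NI, both prepared in acetonitrile. The control contains no 5-NI. Signal recorded 1 min after the start of the reaction at microwave frequency 9.72 GHz and power 20 mW.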

[4] = tested on: Trypanosoma cruzi; assay: Antitrypanosomal activity against Trypanosoma cruzi CL Brener epimastigotes after 5 days; type: functional, organism-based; conditions: 120 h
Procedure, shortened: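 CL Brener epimastigotes grown at 28 °C in BHI–Tryptose with 5% FBS. Stationary-phase (10-day) cells inoculated at 1 × 10⁶ cells/mL into medium with drug from a DMSO stock (final DMSO ≤0.4%); control contains 0.4% DMSO. Growth followed by A600. Inhibition at day 5 is computed from the day 0 and day 5 absorbances relative to control. IC50 is the concentration reducing the absorbance ratio to 50%.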

[5] = tested on: Caco-2; assay: Cytotoxicity against human Caco-2 cells at 25 uM by MTT assay; type: cell-based; conditions: caco-2, 25 µM
Procedure, shortened: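 Caco-2 cells kept in DMEM-F12 with 10% FBS, penicillin and streptomycin at 37 °C, 5% CO₂. Cells plated at 5 × 10⁴ cells/mL, then exposed to compound in PBS for 2 h. After washing, cells incubated with 0.5 mg/mL MTT for 120 min at 37 °C. Formazan dissolved in DMSO for 10 min at 37 °C and read at 540 nm.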

[6] = tested on: Trypanosoma cruzi; assay: Inhibition of parasitic respiration in Trypanosoma cruzi tulahuen epimastigotes assessed as oxygen uptake at 0.42 mM relative to control; type: functional
[7] = tested on: Trypanosoma cruzi; assay: Inhibition of parasitic respiration in Trypanosoma cruzi tulahuen epimastigotes assessed as oxygen uptake at 2 mM relative to control; type: functional
[8] = tested on: Trypanosoma cruzi; assay: Inhibition of parasitic respiration in Trypanosoma cruzi tulahuen epimastigotes assessed as oxygen uptake at 0.83 mM relative to control; type: functional

Structure (SMILES)	Oxygen uptake at 208 µM [1]	Oxygen uptake at 104 µM [2]	Activity [3]	IC50 [4]	Cytotoxicity [5]	Oxygen uptake at 420 µM [6]	Oxygen uptake at 2000 µM [7]	Oxygen uptake at 830 µM [8]
CN(C)CCCCCCn1nc(OCc2ccccc2)c2cc([N+](=O)[O-])ccc21	59%	100%	> 40%	9.4 µM	40%	52%		
COc1nn(CCCBr)c2ccc([N+](=O)[O-])cc12			< 30%	67.8 µM				
O=[N+]([O-])c1ccc2c(c1)c(OCc1ccccc1)nn2CCN1CCOCC1			< 30%	> 25 µM	0%			
COc1nn(CCCN(C)C)c2ccc([N+](=O)[O-])cc12			< 30%	> 25 µM	29%			
O=[N+]([O-])c1ccc2c(c1)c(OCc1ccccc1)nn2CCCCCN1CCCC1			< 30%	7.5 µM	25%			
COc1nn(CCN2CCOCC2)c2ccc([N+](=O)[O-])cc12			< 30%	> 25 µM	0%			
CCN(CC)CCn1nc(OC)c2cc([N+](=O)[O-])ccc21			< 30%	> 25 µM	0%			
COc1nn(CCCN2CCCCC2)c2ccc([N+](=O)[O-])cc12			< 30%	> 25 µM	0%			
O=[N+]([O-])c1ccc2c(c1)c(OCc1ccccc1)nn2CCCCCCN1CCCCC1			< 30%	7.4 µM	33%			
CC(C)N(CCn1nc(OCc2ccccc2)c2cc([N+](=O)[O-])ccc21)C(C)C			< 30%	9.2 µM	0%			
O=[N+]([O-])c1ccc2c(c1)c(OCc1ccccc1)nn2CCCCCCBr			< 30%	19.3 µM		100%	100%	100%
O=[N+]([O-])c1ccc2c(c1)c(OCc1ccccc1)nn2CCCCCN1CCc2ccccc2C1			< 30%	12.9 µM	15%			
O=[N+]([O-])c1ccc2c(c1)c(OCc1ccccc1)nn2CCN1CCCCC1			< 30%	8.4 µM	27%			
CCN(CC)CCn1nc(OCc2ccccc2)c2cc([N+](=O)[O-])ccc21			< 30%	11.3 µM	30%			
O=[N+]([O-])c1ccc2c(c1)c(OCc1ccccc1)nn2CCCCCBr			< 30%	20.7 µM		100%	38%	100%
COc1nn(CCN(C)C)c2ccc([N+](=O)[O-])cc12			< 30%	> 25 µM	15%			
O=[N+]([O-])c1ccc2c(c1)c(OCc1ccccc1)nn2CCCCCN1CCCCCC1			> 40%	10.5 µM	25%			
COc1nn(CCN(C(C)C)C(C)C)c2ccc([N+](=O)[O-])cc12			< 30%	> 25 µM	15%			
CN(C)CCn1nc(OCc2ccccc2)c2cc([N+](=O)[O-])ccc21	64%		< 30%	25 µM	12%	51%		
COc1nn(CCN2CCCCC2)c2ccc([N+](=O)[O-])cc12			< 30%	> 25 µM	10%			
